Only some compounds are listed: those with a hit (about 1.7% of all), similar ones and a draw of the others.
M1 PAM parental: counter-screen for M1 PAMs: effect in parental CHO-K1 cells | hit rate 0.02% among 360,000 | activation, % at 3 µM | ATP EC20, Fluo-8 calcium fluorescence; 0% at ATP EC20, 100% at ATP max | AID 602247;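 active = activation above the run cutoff, the mean activation of all test compounds plus 3 SD, cut at about 40% in these data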;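 also: peak over basal fluorescence ratio in a 140 s read after ATP addition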
M5 ag: agonists of human muscarinic M5 receptor (CHRM5); P08912; CHO-K1 hM5 cells, Fluo-8 calcium fluorescence; 0% DMSO wells, 100% maximal acetylcholine response; activation, % at 3 µM; hit rate 0.19% among 360,000; AID 624037;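 active = activation above the run's mean over test compounds plus 3 SD, cut at about 23% in these data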;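 also: signal is peak over basal fluorescence ratio across the kinetic read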
Target sequence (P08912 whole entry, looked up): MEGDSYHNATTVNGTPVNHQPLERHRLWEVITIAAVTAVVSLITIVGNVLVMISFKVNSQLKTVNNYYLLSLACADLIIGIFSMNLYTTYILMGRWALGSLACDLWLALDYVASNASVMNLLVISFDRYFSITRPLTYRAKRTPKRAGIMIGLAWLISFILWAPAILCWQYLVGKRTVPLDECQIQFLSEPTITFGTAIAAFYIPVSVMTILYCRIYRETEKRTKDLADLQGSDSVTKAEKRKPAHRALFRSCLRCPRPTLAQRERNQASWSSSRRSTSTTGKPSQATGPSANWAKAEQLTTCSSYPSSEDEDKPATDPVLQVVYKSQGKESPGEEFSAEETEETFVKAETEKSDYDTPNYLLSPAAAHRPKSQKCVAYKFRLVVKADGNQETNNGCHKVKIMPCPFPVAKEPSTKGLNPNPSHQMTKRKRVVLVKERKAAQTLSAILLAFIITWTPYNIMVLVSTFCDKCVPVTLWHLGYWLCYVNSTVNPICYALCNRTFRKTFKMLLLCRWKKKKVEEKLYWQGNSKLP
CHO-K1 Ca antag: nonselective inhibitor or artifact in parental CHO-K1 cells. ATP-induced calcium, Fluo-8 fluorescence. inhibition, % at 3 µM. hit rate 0.6% among 360,000;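 active = inhibition above a per-plate cutoff, the plate's mean sample inhibition plus 3 SD, cut at about 24% in these data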;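 also: 0% = DMSO plus EC80 ATP and 100% = DMSO alone without ATP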
CHRM5 PAM: potentiates acetylcholine response at human M5 receptor; AID 624038; CHO-K1 hM5, Fluo-8 calcium, ACh EC20 PAM; 0% = ACh EC20, 100% = ACh EC100; activation, % at 3 µM; hit rate 0.3% among 360,000; P08912;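 active = activation above the run cutoff, the mean activation of all test compounds plus 3 SD, cut at about 18% in these data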
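Measured by: Fluo-8 calcium fluorescence; material: human M5 receptor in CHO-K1 cells; schedule: Post-acetylcholine fluorescence recording 140 s; benchmarks: low control EC20 acetylcholine (0%), high control EC100 acetylcholine (100%); read-out: Max/basal fluorescence ratio as % of EC20–EC100 ACh window; compound: single dose, 3 µM nominal final test concentration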
M1 ag parental: nonselective activator or artifact in parental CHO-K1 cells; Fluo-8 calcium fluorescence; scaled to maximal ATP response, vehicle zero; activation, % at 3 µM; hit rate 0.48% among 360,000; AID 602248; in the data active = activation above about 15%;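 also: untransfected CHO-K1 host cells lacking M1 receptor as counterscreen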
CHRM5 antagonist: blocks acetylcholine activation of human M5 receptor. CHO-hM5 cells, Fluo-8 calcium fluorescence, ACh EC80. inhibition, % at 3 µM. hit rate 0.59% among 360,000;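 active = inhibition above a per-plate cutoff, the mean of that plate's test compounds plus 3 SD, cut at about 27% in these data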;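 also: 0% = acetylcholine EC80 with DMSO and 100% = DMSO without agonist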
* hit, by the source's call.

SMILES	M1 PAM parental	M5 ag	CHO-K1 Ca antag	CHRM5 PAM	M1 ag parental	CHRM5 antagonist
CCOC(=O)C1CCCN(C/C(O)=C(\C#N)c2nc(-c3ccccc3)cs2)C1 (stereo unspecified)	25	23*	-23	-6	2	-3
COCC(=O)NNS(=O)(=O)c1ccccc1[N+](=O)[O-]	-11	0	5	20*	0	14
CCN(C(=O)CCc1nc(-c2ccc(OC)cc2)no1)c1cc(OC)ccc1OC	-4	-9	-5	-2	2	7
O=C1c2ccccc2C(=O)N1CCCc1nc2ccccc2c(=O)n1CCCn1ccnc1	-1	1	30*	-6	0	0
Cc1ccc(NC(=O)c2ccc3nc[nH]c3c2)cc1C	-1	2	2	-6	18*	13
CCN(CC)c1ccc2c(C)c(Cl)c(=O)oc2c1	12	-2	-16	8	2	-1
CCOC(=O)N1CCN(C(=O)c2ccc(CS(=O)(=O)c3ccccc3OC)o2)CC1	20	-1	-2	1	1	3
Cc1ccccc1-n1c(=O)cc(N2CCc3ccccc3C2)[nH]c1=O	13	0	5	0	18*	-1
O=C(CCCc1ccccc1)NC1CC1	12	-1	-3	4	0	-8
CCOc1ccc(NC(=O)CN(C)C(=O)c2c(-c3ccccc3Cl)noc2C)cc1OCC	6	1	-7	-7	2	10
CCOc1ccc(NC(=O)CN(C)C(=O)c2cccnc2Sc2ccc(C)c(C)c2)cc1OCC	-18	2	5	22*	0	-2
CC(C)Cn1c([N+](=O)[O-])nc2c1c(=O)[nH]c(=O)n2C	12	2	-13	5	1	-4
CC(C)NS(=O)(=O)c1ccc(CCC(=O)N2CCC(C(N)=O)CC2)cc1	-8	-3	2	-9	0	12
COc1ccc(OC)c(CN2CCN(C(=O)c3cc(S(=O)(=O)Nc4ccccc4OC)ccc3C)CC2)c1	-12	1	-8	-2	5	-9
CN1CCN(c2ncnc3c2[nH]c2ccc(F)cc23)CC1	10	-2	-3	0	0	3
O=C(CSc1nnc(Cn2nnc3ccccc32)o1)N(Cc1ccc(Cl)cc1)c1ccccc1	-1	2	19	-18	3	30*
CC(C)Nc1nc(C#N)nc(NC(C)C)n1	8	-4	-8	-2	0	0
Cc1[nH]c2ccccc2c1C(=O)CSC(=S)N1CCN(C)CC1	24	1	-19	0	3	2
CC1(CCc2ccc3c(c2)OCO3)NCCc2c1[nH]c1ccccc21 (stereo unspecified)	-3	6	5	-7	21*	13
Cc1cc2cc(CN(CCN3CCOCC3)C(=O)Nc3ccccc3F)c(=O)[nH]c2cc1C	14	0	-7	1	1	-1
CCC(C)N1C(=O)C2C(C(=O)Nc3cccc(OC)c3)C3C=CC2(O3)C1C(=O)NC1CCCCC1C (stereo unspecified)	-4	-4	28*	5	-1	-1
Cc1cc(Oc2ccc(N)cn2)ccc1Cl	-19	24*	16	1	5	31*
CC(C)(CC(=O)N1CCN(c2ccc(Cl)cc2)CC1)CC1=NS(=O)(=O)c2ccccc2N1	-3	8	11	-23	5	28*
Cc1cc(=O)[nH]c2cc(O)ccc12	23	4	-26	7	1	-13
CN(c1ccccc1)S(=O)(=O)c1ccc(C(=O)NCc2ccccc2CN2CCCC2)cc1	-13	-7	10	-6	17*	6
SMILES	M1 PAM parental	M5 ag	CHO-K1 Ca antag	CHRM5 PAM	M1 ag parental	CHRM5 antagonist
CCOC(=O)C1=C(CS(=O)(=O)c2ccc(C)cc2)NC(=O)NC1c1ccc(O)c(OC)c1 (stereo unspecified)	-8	3	-3	20*	0	-11
Cc1ccc(Oc2ccc(NC(=O)Cn3ccsc3=N)cc2)cc1	16	-3	1	-5	1	8
O=C1c2ccc(Oc3ccc([N+](=O)[O-])cc3)cc2C(=O)N1CCO	14	-2	-8	-6	17*	-1
O=C1SC(Cc2ccccc2)C(=O)N1c1ccccc1 (stereo unspecified)	21	0	-14	1	0	6
Cc1nc(C)c(C(=O)OCC(=O)Nc2cccc(C)c2C)s1	-1	5	-7	0	2	2
O=c1c2ccc(Cl)cc2[nH]c(=S)n1CCCN1CCOCC1	14	-2	-9	0	1	6
Cc1nonc1-c1ccc2c(c1)OCO2	2	-4	-12	0	0	0
Cc1ccc(N2CCN(C(=S)Nc3ccccc3)CC2)cc1	3	-2	4	-4	22*	-5
CC(=O)c1ccc2noc(-c3ccc(C)cc3)c2c1	4	-2	-6	1	0	-2
COc1cnc(-c2ccccn2)nc1Oc1ccc(Cl)cc1	-6	0	24*	8	0	13
C=CCNC(=O)C1CC1(c1cccc(C)c1)c1cccc(C)c1 (stereo unspecified)	6	1	2	-4	0	2
COc1ccc(N2CCN(C(=O)COC(=O)c3oc4ccc(OC)cc4c3C)CC2)cc1	-9	5	5	-24	16*	17
NCCC(=O)N1c2ccccc2Sc2ccccc21	7	-20	-8	-32	1	15
O=C(Nc1ccc(Cl)cc1)Nc1ccccc1NS(=O)(=O)c1cccs1	-2	7	34*	-19	16*	44*
COc1ccc([C@H]2CN(c3ccccc3)C(=O)[C@@H]2CC(=O)Nc2ccccc2)cc1	-6	0	1	-2	1	4
CCn1c(SCC(=O)Nc2ccccc2)nc2c1c(=O)n(C)c(=O)n2C	5	2	-3	18*	2	1
Cn1c(C(=O)NCc2ccccn2)cc2c(=O)n(C)c3ccccc3c21	0	3	3	-10	1	8
Cc1csc2c(N3CCN(C(=S)Nc4ccc(C(F)(F)F)cc4)CC3)ncnc12	-27	4	28*	-22	5	30*
CC(C)N1CCC(N2CCN(C/C=C/c3ccccc3)CC2CCO)CC1 (stereo unspecified)	18	-5	-12	0	1	3
CCOC(=O)C1CCN(S(=O)(=O)c2ccc3[nH]c4c(c3c2)CCCC4)CC1	7	-1	10	-7	16*	-1

Compound activity deposited in PubChem BioAssay by The Scripps Research Institute Molecular Screening Center.
